pKi: −log10 of the molar value. Activity calls are given as the source filed them. No cut-off for these calls is given here.

One assay addresses T1, Anthranilate synthase component 1 (Salmonella typhimurium (strain LT2 / SGSC1412 / ATCC 700720)) (UniProt P00898).
T1 sequence (whole entry): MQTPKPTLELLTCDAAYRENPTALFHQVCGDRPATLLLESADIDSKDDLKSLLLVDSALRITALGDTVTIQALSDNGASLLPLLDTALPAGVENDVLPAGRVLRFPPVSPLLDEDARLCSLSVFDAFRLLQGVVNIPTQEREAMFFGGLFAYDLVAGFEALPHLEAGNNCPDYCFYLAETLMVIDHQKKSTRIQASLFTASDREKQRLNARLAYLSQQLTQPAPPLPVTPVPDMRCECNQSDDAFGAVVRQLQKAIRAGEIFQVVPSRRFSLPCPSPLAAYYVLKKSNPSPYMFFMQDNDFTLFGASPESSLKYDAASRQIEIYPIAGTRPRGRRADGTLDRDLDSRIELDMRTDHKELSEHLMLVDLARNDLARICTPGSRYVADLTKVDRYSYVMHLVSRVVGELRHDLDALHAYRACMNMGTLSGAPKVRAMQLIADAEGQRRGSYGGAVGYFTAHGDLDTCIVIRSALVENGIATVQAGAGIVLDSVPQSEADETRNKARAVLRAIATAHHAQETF
The assay is described as follows: Noncompetitive inhibition of Salmonella Typhimurium anthranilate synthase trpE expressed in Escherichia coli BL21(DE3) using chorismate as substrate by double reciprocal plot. The following applies: Salmonella enterica subsp. enterica serovar Typhimurium. The gist of the method: (§1)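 S. typhimurium anthranilate synthase partial complex (TrpE2TrpG2), 2.2 nM, in a fluorescence assay read at 390 nm emission, 313 nm excitation, 25 °C. Buffer: 100 mM phosphate pH 7.0, 20 mM L-glutamine, 5 mM MgCl2 (saturating). Reactions were started with enzyme. Inhibitor ranged 10 μM–8 mM; chorismate ranged 0.5–5 KM. Ki versus chorismate came from initial rates.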
On to `Cc1ccc(C(=O)N[C@@H](C)C(=O)N[C@@H](Cc2cccc(Cl)c2)C(N)=O)c([N+](=O)[O-])c1O`, for which the result was Active.

The target of another assay is Anthranilate synthase component 1 (Salmonella typhimurium (strain LT2 / SGSC1412 / ATCC 700720), UniProt P00898). The assay is described as follows: Inhibition of Salmonella Typhimurium anthranilate synthase trpE:trpD […] coexpressing stop codon in trpD gene for encoding aminotransferase activity by spectrophotometry for enzyme-substrate-inhibitor complex. Details: species or system Salmonella enterica subsp. enterica serovar Typhimurium.
Conditions: not given
Compound `CC(C(=O)N[C@@H](CCCNC(=O)c1cccc(OCC(=O)O)c1)C(=O)NCCc1cccc2c1oc1c(CCC(N)=O)cccc12)c1ccc([N+](=O)[O-])cc1` (stereo partly drawn) had a pKi of 3.96.

Turning to `Cc1ccc(C(=O)N[C@@H](CCCNC(=O)c2cccc(OCC(=O)O)c2)C(=O)N[C@@H](Cc2ccc(C#N)cc2)C(N)=O)c([N+](=O)[O-])c1O`, the pKi is 4.09.

As to `NC(=O)c1cccc(OCC(=O)O)c1`, the pKi is 2.59.

Take `Cc1ccc(C(=O)N[C@@H](CCCCNC(=O)c2cccc(OCC(=O)O)c2)C(=O)N[C@@H](Cc2cccc(Cl)c2)C(N)=O)c([N+](=O)[O-])c1O`: the pKi was 4.27.

For another assay, the target named is T2, Anthranilate synthase component 1 (Salmonella typhimurium (strain LT2 / SGSC1412 / ATCC 700720), UniProt P00898).
T2 sequence (P00898 whole entry): T1 sequence (whole entry)
Nature of the assay: Inhibition of Salmonella Typhimurium anthranilate synthase trpE:trpD […] coexpressing stop codon in trpD gene for encoding aminotransferase activity by spectrophotometry for enzyme-inhibitor complex. Details: species or system Salmonella enterica subsp. enterica serovar Typhimurium.
Conditions: not given
As for `CC(C(=O)N[C@@H](CCCNC(=O)c1cccc(OCC(=O)O)c1)C(=O)NCCc1cccc2c1oc1c(CCC(N)=O)cccc12)c1ccc([N+](=O)[O-])cc1` (stereo partly drawn), the pKi was 3.60.

Compound `Cc1ccc(C(=O)N[C@@H](CCCNC(=O)c2cccc(OCC(=O)O)c2)C(=O)N[C@@H](Cc2ccc(C#N)cc2)C(N)=O)c([N+](=O)[O-])c1O` showed a pKi of 4.55.

Compound `NC(=O)c1cccc(OCC(=O)O)c1` showed a pKi of 3.12.

Regarding `Cc1ccc(C(=O)N[C@@H](CCCCNC(=O)c2cccc(OCC(=O)O)c2)C(=O)N[C@@H](Cc2cccc(Cl)c2)C(N)=O)c([N+](=O)[O-])c1O`, the negative-log Ki (pKi) was 4.70.

`Cc1ccc(C(=O)N[C@@H](C)C(=O)N[C@@H](Cc2cccc(Cl)c2)C(N)=O)c([N+](=O)[O-])c1O` gave a pKi of 3.70.

The next assay deals with T3, Isochorismate synthase EntC (Escherichia coli K-12) (UniProt P0AEJ2).
T3 sequence (whole entry): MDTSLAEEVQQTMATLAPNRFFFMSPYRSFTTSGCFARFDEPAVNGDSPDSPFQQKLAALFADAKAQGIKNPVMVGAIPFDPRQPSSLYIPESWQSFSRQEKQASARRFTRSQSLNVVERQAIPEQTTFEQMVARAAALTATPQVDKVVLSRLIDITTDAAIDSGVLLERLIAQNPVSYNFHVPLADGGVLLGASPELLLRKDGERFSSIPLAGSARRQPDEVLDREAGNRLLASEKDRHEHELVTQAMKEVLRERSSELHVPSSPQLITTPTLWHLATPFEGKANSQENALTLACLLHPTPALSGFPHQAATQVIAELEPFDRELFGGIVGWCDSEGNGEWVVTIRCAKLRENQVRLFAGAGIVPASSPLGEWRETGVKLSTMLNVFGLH
Nature of the assay: Noncompetitive inhibition of Escherichia coli K12 IS expressed in Escherichia coli BL21(DE3) by double reciprocal plot in presence of cofactor Mg2+.
Conditions: not given
The gist of the method: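 IS (75 nM) in an EntB/LDH coupled assay, with NADH loss read at 340 nm, 25 °C. Buffer: 50 mM triethanolamine pH 7.8, 100 μM NADH. Chorismate was held saturating at 200 μM while Mg2+ was varied 5–500 μM. Inhibitor ranged 10 μM–8 mM; the inhibition pattern came from initial rates.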
Turning to `CC(C(=O)N[C@@H](CCCNC(=O)c1cccc(OCC(=O)O)c1)C(=O)NCCc1cccc2c1oc1c(CCC(N)=O)cccc12)c1ccc([N+](=O)[O-])cc1` (stereo partly drawn), the result was Active.

With `Cc1ccc(C(=O)N[C@@H](CCCNC(=O)c2cccc(OCC(=O)O)c2)C(=O)N[C@@H](Cc2ccc(C#N)cc2)C(N)=O)c([N+](=O)[O-])c1O`, the result was Active.

For the compound `NC(=O)c1cccc(OCC(=O)O)c1`, the result was Active.

Turning to `Cc1ccc(C(=O)N[C@@H](CCCCNC(=O)c2cccc(OCC(=O)O)c2)C(=O)N[C@@H](Cc2cccc(Cl)c2)C(N)=O)c([N+](=O)[O-])c1O`, the outcome was Active.

Take `Cc1ccc(C(=O)N[C@@H](C)C(=O)N[C@@H](Cc2cccc(Cl)c2)C(N)=O)c([N+](=O)[O-])c1O`: the outcome was Active.

The next assay concerns the target T1, Anthranilate synthase component 1 (Salmonella typhimurium (strain LT2 / SGSC1412 / ATCC 700720)). Nature of the assay: Mixed-type inhibition of Salmonella Typhimurium anthranilate synthase trpE expressed in Escherichia coli BL21(DE3) using chorismate as substrate by double reciprocal plot. The conditions noted are these: Salmonella enterica subsp. enterica serovar Typhimurium. Put shortly:
as §1
Turning to `CC(C(=O)N[C@@H](CCCNC(=O)c1cccc(OCC(=O)O)c1)C(=O)NCCc1cccc2c1oc1c(CCC(N)=O)cccc12)c1ccc([N+](=O)[O-])cc1` (stereo partly drawn), the result was Active.

In the case of `Cc1ccc(C(=O)N[C@@H](CCCNC(=O)c2cccc(OCC(=O)O)c2)C(=O)N[C@@H](Cc2ccc(C#N)cc2)C(N)=O)c([N+](=O)[O-])c1O`, the result was Active.

Take `NC(=O)c1cccc(OCC(=O)O)c1`: the result was Active.

Take `Cc1ccc(C(=O)N[C@@H](CCCCNC(=O)c2cccc(OCC(=O)O)c2)C(=O)N[C@@H](Cc2cccc(Cl)c2)C(N)=O)c([N+](=O)[O-])c1O`: the result was Active.

The next assay has the same target. The assay is described as follows: Competitive inhibition of Salmonella Typhimurium anthranilate synthase trpE expressed in Escherichia coli BL21(DE3) by double reciprocal plot in presence of cofactor Mg2+. The conditions noted are these: Salmonella enterica subsp. enterica serovar Typhimurium.
On to `CC(C(=O)N[C@@H](CCCNC(=O)c1cccc(OCC(=O)O)c1)C(=O)NCCc1cccc2c1oc1c(CCC(N)=O)cccc12)c1ccc([N+](=O)[O-])cc1` (stereo partly drawn), for which the result was Active.

Consider `Cc1ccc(C(=O)N[C@@H](CCCNC(=O)c2cccc(OCC(=O)O)c2)C(=O)N[C@@H](Cc2ccc(C#N)cc2)C(N)=O)c([N+](=O)[O-])c1O`, for which the result was Active.

Consider `NC(=O)c1cccc(OCC(=O)O)c1`, for which the outcome was Active.

Regarding `Cc1ccc(C(=O)N[C@@H](CCCCNC(=O)c2cccc(OCC(=O)O)c2)C(=O)N[C@@H](Cc2cccc(Cl)c2)C(N)=O)c([N+](=O)[O-])c1O`, the result was Active.

A further assay addresses T4, Isochorismate synthase EntC (Escherichia coli K-12, UniProt P0AEJ2).
T4 sequence (P0AEJ2 whole entry): T3 sequence (whole entry)
The assay is described as follows: Inhibition of Escherichia coli K12 IS expressed in Escherichia coli BL21(DE3) by spectrophotometry.
Conditions: not given
The gist of the method:
(§2)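 Isochorismate synthase EntC (His-tagged, pET28a, BL21(DE3)) at 75 nM, coupled to excess EntB (2 μM) and 2 units LDH. Read-out was NADH oxidation at 340 nm, 25 °C. Buffer: 50 mM triethanolamine pH 7.8, 1 mM MgCl2 (saturating), 100 μM NADH. Inhibitor ranged 10 μM–8 mM; chorismate ranged 0.5–5 KM. Ki versus chorismate came from initial rates.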
With `CC(C(=O)N[C@@H](CCCNC(=O)c1cccc(OCC(=O)O)c1)C(=O)NCCc1cccc2c1oc1c(CCC(N)=O)cccc12)c1ccc([N+](=O)[O-])cc1` (stereo partly drawn), the pKi is 3.72.

On to `Cc1ccc(C(=O)N[C@@H](CCCNC(=O)c2cccc(OCC(=O)O)c2)C(=O)N[C@@H](Cc2ccc(C#N)cc2)C(N)=O)c([N+](=O)[O-])c1O`, for which the pKi is 3.59.

Regarding `NC(=O)c1cccc(OCC(=O)O)c1`, the pKi was 2.59.

`Cc1ccc(C(=O)N[C@@H](CCCCNC(=O)c2cccc(OCC(=O)O)c2)C(=O)N[C@@H](Cc2cccc(Cl)c2)C(N)=O)c([N+](=O)[O-])c1O` showed a pKi of 3.68.

In turn, `Cc1ccc(C(=O)N[C@@H](C)C(=O)N[C@@H](Cc2cccc(Cl)c2)C(N)=O)c([N+](=O)[O-])c1O` showed a pKi of 3.30.

For another assay, the target named is Aminodeoxychorismate synthase component 1 PabB (Escherichia coli K-12) (UniProt P05041). The assay is described as follows: Noncompetitive inhibition of Escherichia coli K12 ADCS by double reciprocal plot in presence of cofactor Mg2+.
Sequence of Aminodeoxychorismate synthase component 1 PabB (Escherichia coli K-12) (P05041 whole entry, looked up): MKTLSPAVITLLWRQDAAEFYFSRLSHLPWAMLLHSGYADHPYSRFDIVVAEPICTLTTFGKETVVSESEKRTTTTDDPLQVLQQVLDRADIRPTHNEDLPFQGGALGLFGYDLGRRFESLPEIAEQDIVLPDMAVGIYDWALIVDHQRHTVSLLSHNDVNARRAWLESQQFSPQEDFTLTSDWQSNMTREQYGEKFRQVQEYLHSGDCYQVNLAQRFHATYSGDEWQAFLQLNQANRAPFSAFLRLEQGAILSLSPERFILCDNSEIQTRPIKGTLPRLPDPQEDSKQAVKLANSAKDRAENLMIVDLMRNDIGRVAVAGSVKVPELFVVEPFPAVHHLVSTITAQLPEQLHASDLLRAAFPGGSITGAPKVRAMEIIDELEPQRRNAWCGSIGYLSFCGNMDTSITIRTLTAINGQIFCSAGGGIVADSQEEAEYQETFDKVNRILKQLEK
Conditions: not given
With `Cc1ccc(C(=O)N[C@@H](C)C(=O)N[C@@H](Cc2cccc(Cl)c2)C(N)=O)c([N+](=O)[O-])c1O`, the result was Active.

A further assay has the same target. The assay is described as follows: Competitive inhibition of Escherichia coli K12 ADCS by double reciprocal plot in presence of cofactor Mg2+.
Conditions: not given
Take `CC(C(=O)N[C@@H](CCCNC(=O)c1cccc(OCC(=O)O)c1)C(=O)NCCc1cccc2c1oc1c(CCC(N)=O)cccc12)c1ccc([N+](=O)[O-])cc1` (stereo partly drawn): the outcome was Active.

For the compound `Cc1ccc(C(=O)N[C@@H](CCCNC(=O)c2cccc(OCC(=O)O)c2)C(=O)N[C@@H](Cc2ccc(C#N)cc2)C(N)=O)c([N+](=O)[O-])c1O`, the result was Active.

Consider `NC(=O)c1cccc(OCC(=O)O)c1`, for which the result was Active.

For `Cc1ccc(C(=O)N[C@@H](CCCCNC(=O)c2cccc(OCC(=O)O)c2)C(=O)N[C@@H](Cc2cccc(Cl)c2)C(N)=O)c([N+](=O)[O-])c1O`, the outcome was Active.

The next assay deals with T3, Isochorismate synthase EntC (Escherichia coli K-12). The assay is described as follows: Competitive inhibition of Escherichia coli K12 IS expressed in Escherichia coli BL21(DE3) using chorismate as substrate by double reciprocal plot.
Conditions: not given
The gist of the method:
as §2
Consider `CC(C(=O)N[C@@H](CCCNC(=O)c1cccc(OCC(=O)O)c1)C(=O)NCCc1cccc2c1oc1c(CCC(N)=O)cccc12)c1ccc([N+](=O)[O-])cc1` (stereo partly drawn), for which the result was Active.

Take `Cc1ccc(C(=O)N[C@@H](CCCNC(=O)c2cccc(OCC(=O)O)c2)C(=O)N[C@@H](Cc2ccc(C#N)cc2)C(N)=O)c([N+](=O)[O-])c1O`: the outcome was Active.

Consider `NC(=O)c1cccc(OCC(=O)O)c1`, for which the outcome was Active.

In the case of `Cc1ccc(C(=O)N[C@@H](CCCCNC(=O)c2cccc(OCC(=O)O)c2)C(=O)N[C@@H](Cc2cccc(Cl)c2)C(N)=O)c([N+](=O)[O-])c1O`, the result was Active.

With `Cc1ccc(C(=O)N[C@@H](C)C(=O)N[C@@H](Cc2cccc(Cl)c2)C(N)=O)c([N+](=O)[O-])c1O`, the result was Active.

The target of another assay is Aminodeoxychorismate synthase component 1 PabB (Escherichia coli K-12) (UniProt P05041). The assay is described as follows: Noncompetitive inhibition of Escherichia coli K12 ADCS using chorismate as substrate by double reciprocal plot.
Conditions: not given
Consider `Cc1ccc(C(=O)N[C@@H](C)C(=O)N[C@@H](Cc2cccc(Cl)c2)C(N)=O)c([N+](=O)[O-])c1O`, for which the result was Active.

The next assay has the same target. The assay is described as follows: Competitive inhibition of Escherichia coli K12 ADCS using chorismate as substrate by double reciprocal plot.
Conditions: not given
Take `CC(C(=O)N[C@@H](CCCNC(=O)c1cccc(OCC(=O)O)c1)C(=O)NCCc1cccc2c1oc1c(CCC(N)=O)cccc12)c1ccc([N+](=O)[O-])cc1` (stereo partly drawn): the outcome was Active.

Regarding `Cc1ccc(C(=O)N[C@@H](CCCNC(=O)c2cccc(OCC(=O)O)c2)C(=O)N[C@@H](Cc2ccc(C#N)cc2)C(N)=O)c([N+](=O)[O-])c1O`, the result was Active.

Turning to `NC(=O)c1cccc(OCC(=O)O)c1`, the outcome was Active.

In the case of `Cc1ccc(C(=O)N[C@@H](CCCCNC(=O)c2cccc(OCC(=O)O)c2)C(=O)N[C@@H](Cc2cccc(Cl)c2)C(N)=O)c([N+](=O)[O-])c1O`, the outcome was Active.
